What was measured:
[1] = system: Paneth cells / intestinal crypts of WT mice; test: acute zinc deprivation by dithizone in mice; assay type: in vivo; conditions: dithizone 75 mg/kg i.p., 6 h
Outline: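 Male WT mice received dithizone at 75 mg/kg i.p., and intestines were collected 6 h later. Small-intestinal crypts were isolated for imaging and bacterial killing, and ileal Defa5 and Lyz1 mRNA was measured relative to untreated mice, n=6. Data are mean±SD, compared by t-test, rank-sum or ANOVA as appropriate (P<0.05).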

[2] = system: released crypt components (mainly AMPs) of isolated mouse crypts; assay type: cell-based, mice; conditions: 10 μmol/L carbamyl choline, then 2 μmol/L TPEN for 30 min; n=6
Outline: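 Crypts isolated from male WT mouse small intestine were treated with 10 μmol/L carbamyl choline to induce granule release. Released material was then exposed to 2 μmol/L TPEN for 30 min for zinc chelation, and its bactericidal activity was measured, n=6. Data are mean±SD.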

E. coli ML35 = E. coli ML35 killing of HD5 with or without zinc determined by flow cytometry; assay type: cell-based; conditions: n=6; for bactericidal activity: oxidized and reduced forms of HD5, without zinc
[3] = system: pair-fed and alcohol-fed mice; test: LPS injection 4 hours before finishing chronic feeding in mice; assay type: in vivo; conditions: LPS 4 mg/kg i.p., n=6
Outline: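 Male mice, 12 weeks old, were fed ethanol-containing Lieber-DeCarli liquid diet (alcohol-fed) or isocaloric control liquid diet (pair-fed) for 8 wk. A single LPS dose of 4 mg/kg was given i.p. 4 h before the end of feeding. Read-out was relative hepatic Lcn2 and Cxcl1 mRNA, n=6. Data are mean±SD, compared by t-test or one-way ANOVA with Newman-Keuls post hoc test (P<0.05).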

[4] = system: Hepa1c1c7 mouse hepatoma cells; assay type: cell-based; conditions: LPS 100 ng/mL, 6 h; n=3
mice = conditions: cited from earlier work
pepsin = assay type: in vitro ADME
alcohol-fed mice = assay type: in vivo
[5] = overnight incubation of HD5red with or without zinc, nUHPLC-MS; assay type: physicochemical

Molecule: S=C(N=Nc1ccccc1)NNc1ccccc1 [Dithizone, dithizone]
- PC degranulation [1]: rapid PC degranulation
- crypt bacterial killing ([1]; n=6): impaired
- expression of Defa5 and Lyz1 ([1]; ileal mRNA, n=6): reduced

Molecule: c1ccc(CN(CCN(Cc2ccccn2)Cc2ccccn2)Cc2ccccn2)nc1 [TPEN, N,N,N′,N′-Tetrakis(2-pyridylmethyl)ethylenediamine]
- bacterial killing of released crypt components after zinc chelation [2]: impaired bacterial killing

Molecule: [Zn] [Zinc, zinc]
- bacterial viability, zinc alone (E. coli ML35; zinc without HD5): did not affect bacterial viability

Molecule: lipopolysaccharide [LPS]
- hepatic Cxcl1 expression in AF mice in response to LPS ([3]; alcohol-fed mice): did not further alter
- hepatic Lcn2 in AF mice in response to LPS ([3]; alcohol-fed mice): only mildly upregulated
- hepatic Lcn2 and Cxcl1 in PF mice in response to LPS ([3]; pair-fed mice): dramatically upregulated
- Lcn2 and Cxcl1 expressions in Hepa1c1c7 hepatocytes [4]: directly stimulated

B1: human α-defensin 5 (peptide, UniProt Q01523 20-94, looked up)
Defensin alpha 5: ESLQERADEATTQKQSGEDNQDLAISFAGNGLSALRTSGSQARATCYCRTGRCATRESLSGVCEISGRLYRLCCR
modifications: Defensin-5
- antibacterial function of both forms of HD5 with zinc (E. coli ML35; HD5 oxidized and reduced forms, with zinc vs without): significantly improved
- bactericidal activity (E. coli ML35): effectively killed bacteria
- intestinal injury caused by alcohol and colitis (mice): attenuated
- Akkermensia sp. in mice (mice; without decreasing microbial diversity): increased
- intact HD5 that bypassed gastric digestion (pepsin): 75%
- intestinal structural changes (slight villous blunting), H&E staining (alcohol-fed mice; AF+HD5 group vs AF group (Fig. S11)): improved
- Verrucomicrobiaceae abundance in cecal contents (alcohol-fed mice; AF+HD5 mice, mean±SD, AF mice 2.03±0.69%, P<0.001, n=8): 20.39±5.29%
- plasma ALT levels (alcohol-fed mice; AF+HD5 vs AF, n=8): decreased
- A. muciniphila abundance, PCR analysis (alcohol-fed mice; cecal contents, AF+HD5 vs AF, n=4): significantly enriched
- expression of intestinal Il22 (alcohol-fed mice; ileal mRNA, AF+HD5 vs AF): notably augmented
- levels of inflammatory cytokines/chemokines, including Ip10, Tnfa, and Mip2 (alcohol-fed mice; ileal mRNA, AF+HD5 vs AF): lowered
- expression of ileal α-defensins, including Defa4, Defa20 and Defa21 (alcohol-fed mice; ileal mRNA, AF+HD5 vs AF, n=6): upregulated
- alcohol-impaired distribution of ZO-1 and claudin-1 (alcohol-fed mice; ileum, IF staining and Western blot, n=3): reversed
- alcohol-induced Lcn2 and Cxcl1 elevation, macrophage activation, and immune cell infiltration (alcohol-fed mice; liver, mRNA n=6, IHC/IF n=3): reduced
- plasma ethanol levels and protein levels of CYP2E1 and ALDH2 (alcohol-fed mice; mouse, in vivo): remained the same
- PAMP translocation, including endotoxemia and increased hepatic bacterial DNAs (alcohol-fed mice; plasma endotoxin, hepatic 16S rRNAs, n=8): effectively reversed

B2: HD5red: reduced form of HD5 (peptide, UniProt Q01523 20-94, looked up)
Defensin alpha 5: B1 Defensin alpha 5
modifications: Defensin-5 reduced form
- bactericidal activity (E. coli ML35): more potent
- redox state of HD5red after overnight incubation in the absence of zinc ([5]; no zinc): all became oxidized
- redox state of HD5red after overnight incubation with zinc ([5]; with zinc): a majority of HD5 remained in reduced forms

Source: paper PMC7069794 (Hepatology (Baltimore, Md.), 2020)
